From ChEMBL document CHEMBL3091462 (J Nat Prod, 2013)
Active and inactive are the calls of the source. No cut-off for these calls is given here.

Assays:
[1] = tested on: SW-620; test: Decrease of cyclin E expression in human SW620 cells after 24 hrs by immunoblotting; assay type: functional, cell-based
Summary of the method: (§1)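 HCT-116 or SW-620 cells exposed to 0–10 μM for 24 h. Cells lysed in Tris/NaCl/EDTA/1% Triton X-100 buffer with protease and phosphatase inhibitors at 4 °C, protein measured by BCA. Lysates run on 10–12.5% SDS-PAGE and immunoblotted, ECL detection. Cdk2, cyclin A and cyclin E antibodies used at 1:500; β-actin as loading control.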

[2] = tested on: HCT-116; test: Decrease of Cdk2 expression in human HCT116 cells after 24 hrs by immunoblotting; assay type: functional, cell-based; summary of the method: as §1
[3] = tested on: SW-620; test: Cell cycle arrest in human SW620 cells assessed as accumulation at G2/M phase at 1 uM after 48 hrs using propidium iodide staining by flow cytometry (reference value: 9.1 +/- 0.3%); assay type: functional
[4] = tested on: SW-620; test: Cell cycle arrest in human SW620 cells assessed as accumulation at G2/M phase at 5 uM after 48 hrs using propidium iodide staining by flow cytometry (reference value: 9.1 +/- 0.3%); assay type: functional
[5] = tested on: HCT-116; test: Cell cycle arrest in human HCT116 cells assessed as accumulation at G2/M phase at 10 uM after 48 hrs using propidium iodide staining by flow cytometry (reference value: 7.1 +/- 0.3%); assay type: functional
[6] = tested on: SW-620; test: Induction of apoptosis in human SW620 cells assessed as increase of expression of cleaved caspase-9 and caspase-3 after 24 hrs by immunoblotting; assay type: functional, cell-based
Summary of the method: (§2)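 HCT-116 or SW-620 cells treated with 0–10 μM for 24 h, lysed, and run on 15% SDS-PAGE immunoblots. Probed for Bcl-2 (1:1000), Bax (1:500), caspase-9/-3 and their cleaved forms (1:1000), and β-actin (1:1000). Bands quantified by densitometry; means ± SD of three experiments in duplicate.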

[7] = tested on: SW-620; test: Cytotoxicity against human SW620 cells assessed as cell growth inhibition at 10 uM after 48 hrs; assay type: functional; conditions: SW-620, 48 h, read-out: GI
Summary of the method: (§3)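 Cells seeded at 10^5 per well in RPMI 1640/10% FBS at 37 °C. Subconfluent cells exposed to 0, 0.1, 0.5, 1, 2, 5 or 10 μM for 48 h, or to 10 μM for 24, 48 and 72 h; ethanol vehicle, at most 0.01% v/v final. Cells trypsinized and counted by hemocytometer. Viability as % of control, means ± SD, three experiments in triplicate.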

[8] = tested on: HCT-116; test: Cell cycle arrest in human HCT116 cells assessed as accumulation at G0/G1 phase at 5 uM after 48 hrs using propidium iodide staining by flow cytometry (reference value: 56.7 +/- 1.9%); assay type: functional
[9] = tested on: SW-620; test: Decrease of Cdk2 expression in human SW620 cells after 24 hrs by immunoblotting; assay type: functional, cell-based; summary of the method: as §1
[10] = tested on: SW-620; test: Increase of p21 expression in human SW620 cells at 0.5 to 10 uM after 24 hrs by immunoblotting; assay type: functional, cell-based
Summary of the method: (§4)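 HCT-116 or SW-620 cells treated with 0–10 μM for 24 h. Lysates probed for p21 by SDS-PAGE immunoblotting with ECL detection; β-actin as loading control.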

[11] = tested on: HCT-116; test: Cell cycle arrest in human HCT116 cells assessed as accumulation at G0/G1 phase at 0.5 uM after 48 hrs using propidium iodide staining by flow cytometry (reference value: 56.7 +/- 1.9%); assay type: functional
[12] = tested on: HCT-116; test: Induction of apoptosis in human HCT116 cells assessed as increase of Bax protein expression after 24 hrs by immunoblotting; assay type: functional, cell-based; summary of the method: as §2
[13] = tested on: SW-620; test: Induction of apoptosis in human SW620 cells assessed as increase of Bax protein expression after 24 hrs by immunoblotting; assay type: functional, cell-based; summary of the method: as §2
[14] = tested on: HCT-116; test: Cytotoxicity against human HCT116 cells after 24 to 72 hrs; assay type: functional, cell-based; summary of the method: as §3
[15] = tested on: SW-620; test: Cell cycle arrest in human SW620 cells assessed as accumulation at G0/G1 phase at 1 uM after 48 hrs using propidium iodide staining by flow cytometry (reference value: 47.8 +/- 1.2%); assay type: functional
[16] = tested on: HCT-116; test: Cytotoxicity against human HCT116 cells assessed as inhibition of cell viability at 10 uM after 24 hrs; conditions: HCT-116, 24 h
[17] = tested on: SW-620; test: Cell cycle arrest in human SW620 cells assessed as accumulation at S phase at 10 uM after 48 hrs using propidium iodide staining by flow cytometry (reference value: 43.1 +/- 1%); assay type: functional
[18] = tested on: HCT-116; test: Increase of p21 expression in human HCT116 cells at 0.1 to 10 uM after 24 hrs by immunoblotting; assay type: functional, cell-based; summary of the method: as §4
[19] = tested on: SW-620; test: Induction of apoptosis in human SW620 cells at 10 uM after 48 hrs using Annexin V-FITC and propidium iodide staining by flow cytometry (reference value: 3.8 +/- 2.1%); assay type: functional
Summary of the method: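 Subconfluent cells in RPMI 1640 + 10% FBS treated with 0–10 μM for 48 h. Harvested cells incubated 10 min with FITC-annexin V/PI, then analysed by flow cytometry (488/525 nm for annexin V-FITC, 488/675 nm for PI). Reported as % apoptotic cells, means ± SD of three experiments in triplicate.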

[20] = tested on: SW-620; test: Induction of apoptosis in human SW620 cells expressing p21 siRNA assessed as change in cell morphology at 10 uM after 24 hrs by phase-contrast microscopic analysis; assay type: functional, cell-based
Summary of the method: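 Cells plated at 5 × 10^4 per well and transfected with 100 nM scrambled or p21 siRNA in OPTI-MEM for 4 h. Complete RPMI medium was added and cells grown a further 24 h, then exposed to 10 μM for 24 h. Viability measured by direct count after trypan blue staining. Morphology viewed by phase-contrast at 200×. Means ± SD, three experiments in triplicate.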

[21] = tested on: SW-620; test: Cell cycle arrest in human SW620 cells assessed as accumulation at G0/G1 phase at 10 uM after 48 hrs using propidium iodide staining by flow cytometry (reference value: 47.8 +/- 1.2%); assay type: functional
[22] = tested on: HCT-116; test: Cell cycle arrest in human HCT116 cells assessed as accumulation at S phase at 5 uM after 48 hrs using propidium iodide staining by flow cytometry (reference value: 36.3 +/- 1.7%); assay type: functional
[23] = tested on: HCT-116; test: Cell cycle arrest in human HCT116 cells assessed as accumulation at G2/M phase at 0.1 uM after 48 hrs using propidium iodide staining by flow cytometry (reference value: 7.1 +/- 0.3%); assay type: functional
[24] = tested on: HCT-116; test: Decrease of cyclin A expression in human HCT116 cells after 24 hrs by immunoblotting; assay type: functional, cell-based; summary of the method: as §1
[25] = tested on: SW-620; test: Cell cycle arrest in human SW620 cells assessed as accumulation at G0/G1 phase at 0.5 uM after 48 hrs using propidium iodide staining by flow cytometry (reference value: 47.8 +/- 1.2%); assay type: functional
[26] = tested on: SW-620; test: Cell cycle arrest in human SW620 cells assessed as accumulation at G2/M phase at 2 uM after 48 hrs using propidium iodide staining by flow cytometry (reference value: 9.1 +/- 0.3%); assay type: functional
[27] = tested on: SW-620; test: Effect on p57 expression in p53 deficient human SW620 cells at 0.5 to 10 uM after 24 hrs by immunoblotting; assay type: functional, cell-based
[28] = tested on: HCT-116; test: Cell cycle arrest in human HCT116 cells assessed as accumulation at G2/M phase at 5 uM after 48 hrs using propidium iodide staining by flow cytometry (reference value: 7.1 +/- 0.3%); assay type: functional

## CC(C)c1cccc(=O)c(O)c1 [HINOKITIOL]
[1]
  Activity: Dose-dependent effect
[2]
  Activity: Dose-dependent effect
[3]
  Activity: 6.8%
[4]
  Activity: 7.2%
[5]
  Activity: 7.4%
[6]
  Activity: Dose-dependent effect
[7]
  inhibition of growth at 10 µM: 63%
[8]
  Activity: 44.6%
[9]
  Activity: Dose-dependent effect
[10]
  Activity: Active
[11]
  Activity: 56.5%
[12]
  Activity: Dose-dependent effect
[13]
  Activity: Dose-dependent effect
[14]
  IC50: 4.5 µM
  growth inhibition (GI): Dose-dependent effect
[15]
  Activity: 45.6%
[16]
  inhibition of viability at 10 µM: 27%
[17]
  Activity: 87%
[18]
  Activity: Active
[19]
  Activity: 80.3%
[20]
  Activity: inactive
[21]
  Activity: 11.5%
[22]
  Activity: 43.5%
[23]
  Activity: 7.5%
[24]
  Activity: Dose-dependent effect
[25]
  Activity: 48.3%
[26]
  Activity: 4.5%
[27]
  Activity: inactive
[28]
  Activity: 11.9%
